# Screening results deposited in PubChem BioAssay by The Scripps Research Institute Molecular Screening Center.
# In the library only some 1.6% were active in any assay of this set; here they are far more common.
# core dimer inh = blocks dimerization of HCV core protein; TR-FRET GST/Flag-core106 dimerization, 1536-well; inhibition, % at 5 µM; 300,000 tested, 0.33% active; AID 1899;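 active = inhibition above the mean of all tested compounds plus 3 SD, set per screening campaign, cut at about 45% in these data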
#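 Test system: GST/Flag-tagged HCV core106 proteins; Medium: KF-containing HEPES buffer, pH 7.45, DTT, CHAPS, BSA; Times: compound-protein-antibody incubation 4 h at 22.5 °C; Detection: TR-FRET 671 and 617 nm emission; Benchmarks: wells lacking GST-core106 and wells with excess unlabelled core106.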
# FID counter = fluorescent intercalator displacement, NS3 helicase counter-screen. DNA fluorescent intercalator displacement, fluorescence. inhibition, % at 7.9 µM. 290,000 tested, 0.17% active; in the data active = inhibition above about 37%;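 also: 0% = vehicle and 100% = reference compound; higher means more ethidium bromide displaced from hairpin DNA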
# IMP-1 inh = inhibitors of Pseudomonas aeruginosa IMP-1 metallo-beta-lactamase. purified IMP-1, nitrocefin hydrolysis, epi-absorbance fluorescence. inhibition, % at 5.6 µM. AID 1556. 290,000 tested, 0.45% active;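 active = inhibition above the mean plus 3 SD of all compounds in the same screening run, cut at about 4.5% in these data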;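 also: 0% = IMP-1 with DMSO and 100% = DMSO wells lacking enzyme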
#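 System: purified IMP-1 / Input: IMP-1 dispensed at 0.2 nM / Medium: 50 mM HEPES pH 7.1, 50 µM ZnSO4, 0.05% Brij 35 / Timing: 15 min enzyme–compound preincubation, then 25 min nitrocefin reaction, 25 °C / Technique: plate fluorescence quenching by hydrolysis product, ex 480/em 530 nm / Repeats: singlicate testing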
# VIM-2 inhibitor = inhibitors of Pseudomonas aeruginosa VIM-2 metallo-beta-lactamase; purified VIM-2, nitrocefin hydrolysis, epi-absorbance fluorescence; inhibition, % at 5.6 µM; 290,000 tested, 0.89% active; AID 1527;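 active = inhibition above the mean of all tested compounds plus 3 SD, cutoff set per screening run, cut at about 7.5% in these data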;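 also: red hydrolysis product quenches plate fluorescence so inhibitors raise well fluorescence; 0% = enzyme with DMSO and 100% = DMSO without enzyme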
# * hit, by the source's call; . = no result shown.
SMILES,core dimer inh,FID counter,IMP-1 inh,VIM-2 inhibitor
O=C(O)c1nn(-c2ccc(F)cc2)ccc1=O,-11,2,-5,-1
Oc1c(Br)cc(Br)cc1CNc1cccc2cccnc12,11,-2,16*,3
Cc1csc(C(=O)NCC(=O)NNC(=O)c2cccc(Cl)c2)c1,-6,-9,-1,-1
S=c1[nH]nc(-c2ccncc2)n1Cc1ccco1,-1,-4,-4,-1
CNC[C@@H](Cc1ccccc1)NC[C@@H](CC1CCCCC1)NCCCc1ccccc1,-10,38*,-4,-3
Cc1nn(C)c(C(=O)Nc2cccc(CN3CCOCC3)c2)c1Br,-6,-13,-3,-6
O=C(CSc1nnc(NC(=O)C2CC2)s1)NCc1ccco1,-7,-8,-2,0
O=C(/C=C/c1ccco1)Nc1cccc(NC(=O)/C=C/c2ccco2)n1,49*,-18,-2,1
Cc1cc(OCC(=O)Nc2ccc(CCO)cc2)c2c(C)c(C)c(=O)oc2c1,-1,-41,-3,5
C#CCN1C(=O)S/C(=C\c2ccc(-c3ccc(Cl)c(C(=O)O)c3)o2)C1=O,-9,-14,-3,9.3*
O=C(CSc1nnc(NC(=O)c2ccc(F)cc2)s1)NCc1ccco1,1,-7,-1,12*
CN(c1ccc(OCC(=O)OCC(=O)Nc2ccccc2)cc1)S(=O)(=O)c1ccc(F)cc1,2,-15,-2,-1
N/N=C(\c1ccccc1)c1cc(Br)ccc1N,-1,-8,2,0
O=C(Cn1cc(C(=O)C2CC2)c2ccccc21)NCc1ccccc1,-13,-7,-5,-1
COc1cccc(OC)c1-c1nn2c(-c3cc(-c4ccccc4)n[nH]3)nnc2s1,54*,3,-3,-1
Cc1ccc(-c2ccc(C(=O)Nc3ccccc3)o2)c2ccccc12,1,-15,2,-1
Cc1cccc(NC(=S)N(CCCN(C)C)Cc2cc3cc4c(cc3[nH]c2=O)OCO4)c1,0,38*,-2,0
Cc1[nH]c(=S)c(C#N)c(C)c1C(=O)Nc1ccccc1,4,1,-3,-4
COc1ccc(-c2cc(C(F)(F)F)c3c(N)c(C(=O)NCCSC)sc3n2)cc1,0,-32,-1,3
CC(C)(C)c1ccc(Oc2coc3cc(OCC(=O)O)ccc3c2=O)cc1,6,-18,-1,0
O=Cc1coc2c(ccc3ccccc32)c1=O,22,13,32*,1
C#CCOCCOCCOCCNc1nc(N2CCN(C(=O)[C@H]([C@@H](C)CC)n3cc([C@@H](N)CO)nn3)CC2)nc(N2CCN(C(=O)[C@H](CCCCN)n3cc([C@@H](N)C(C)CC)nn3)CC2)n1 (some centres not stated),3,52*,14*,-1
O=C(/C=C/c1ccccc1Cl)c1ccccc(=O)c1O,7,-18,11*,2
CCCCCCCCCCCCS(=O)(=O)CCC(=O)O,3,-19,-3,-2
CCn1c(=O)c(C(=O)CN2CCOCC2)c(N)n(Cc2ccccc2)c1=O,-11,-1,-2,0
SMILES,core dimer inh,FID counter,IMP-1 inh,VIM-2 inhibitor
Cc1csc2nc3ccccc3c(=O)n12,4,3,0,7.8*
COC(=O)c1cc2c(=O)c3ccccc3oc2nc1/C=C/N(C)C,.,-10,3,7.7*
S=C1NC2=C(CCCC2=C2SCCCS2)C(c2ccccc2)N1 (configuration not stated),48*,3,0,1
CCOC(=O)C1CCN(C(=O)Nc2ccc3nc(-c4ccco4)c(-c4ccco4)nc3c2)CC1,72*,-24,-1,-3
COc1ccccc1C(=O)Nc1ccnn1C1CCN(Cc2ncc[nH]2)CC1,-1,-5,-1,-2
COC(=O)c1ccc(NS(=O)(=O)c2ccccc2)o1,-4,-14,4.9*,-2
CC(=O)Nc1ccc(N2C(=O)CSC2c2ccccc2)cc1 (configuration not stated),-1,-11,4.8*,-6
CNC[C@@H](CC1CCCCC1)NC[C@H](CC(C)C)NCCc1cccc(C(F)(F)F)c1,-3,35,-1,-1
CCCCCCCCCn1c2c(c(=N)c3c1CCC3)CCC2,12,9,-2,1
CCn1c(=S)[nH]c2scc(-c3cccs3)c2c1=O,.,-12,-3,-4
CN1CCN(c2ccccc2NC(=O)c2ccc(-c3ccccc3)cc2)CC1,-9,23,-3,6
COc1ccc(C(O)Cn2c(=N)n(CCCN(C)C)c3ccccc32)cc1 (configuration not stated),-4,38*,-3,3
O=C1c2ccccc2C(=O)N1Nc1ccc([N+](=O)[O-])cc1[N+](=O)[O-],-13,8,4.5*,-1
CCN(CC)C(=O)c1cc2c(=O)n3cccc(C)c3nc2n1C,-1,-20,-2,3
CC1CCN(C(=O)C2CCN(C(=O)c3ccc(C(C)(C)C)cc3)CC2)CC1,-1,-47,-1,1
COc1cccc(CCNC(=O)C2CCC(=O)N(C3CC3)C2)c1OC (configuration not stated),.,-4,-1,-3
O=S(=O)(Nc1cccc(-c2cn3cccnc3n2)c1)c1ccc(-c2ccccc2)cc1,50*,-13,-3,-4
CCOC(=O)N1CCN(C(=O)CN(Cc2ccccc2)S(C)(=O)=O)CC1,5,-16,-5,-3
COc1cc(/C=C(\C#N)C(=O)Nc2ccc(SC(F)F)cc2)cc(OC)c1OC,0,-5,-5,1
COC(=O)COc1ccc2oc(=O)cc(-c3cc4cccc(OC)c4o3)c2c1,6,-3,9.7*,-2
CCOC(=O)c1sc(NC(=O)c2ccoc2C)c(C(N)=O)c1C,4,-37,0,8.0*
COc1cc(OC)c(OC)cc1/C=N/NC(=O)c1ccc2nc[nH]c2c1,-1,-10,-1,0
c1ccc(-c2nnc3sc(-c4ccncc4)nn23)cc1,1,-2,-3,9.0*
O=C1N=c2ccccc2=C1c1sc(Nc2ccc(O)cc2)nc1O,.,7,5.1*,-4
COC(=O)c1nn(-c2nc(-c3ccc(OC)c(OC)c3)cc(C(F)(F)F)n2)cc1[N+](=O)[O-],-3,-4,-4,-2
SMILES,core dimer inh,FID counter,IMP-1 inh,VIM-2 inhibitor
Cc1ccc(SCc2ccc(C(=O)Nc3cccnc3)cc2)cc1,1,-7,15*,2
Cc1cc(SCC(=O)Nc2c(C)n(C)n(-c3ccccc3)c2=O)n2c(nc3ccccc32)c1C#N,.,-2,-1,22*
Cc1cc(C)cc(Nc2cc(C)nc3nc(C)nn23)c1,2,-14,-2,22*
CCc1ccc(NC(=O)C2CCN(S(=O)(=O)c3cnc[nH]3)CC2)cc1,0,-3,12*,0
CCCn1c2ccccc2c2nnc(SCC(=O)Nc3ncccn3)nc21,11,-15,0,2
CCOc1ccc(C(=O)Nc2ccc(CN3CCOCC3)cc2)cc1Br,.,7,-4,-1
Cc1ccc(C)c(N2CCN(CCCNC(=O)Cn3cccc3C(=O)c3ccccc3C)CC2)c1,-6,38*,-4,-5
